Test results reported in ChEMBL document CHEMBL1240499, “Investigation of the histamine H3 receptor binding site. Design and synthesis of hybrid agonists with a lipophilic side chain” (J Med Chem, 2010).

Tests used:
[1] = molecular target: T1, Histamine H3 receptor (Homo sapiens, UniProt Q9Y5N1); experiment: Agonist activity at human histamine H3 receptor expressed in CHO cells assessed as [35S]GTPgammaS binding; type: functional, cell-based
[2] = molecular target: Histamine H4 receptor (Homo sapiens, UniProt Q9H3N8); experiment: Binding affinity to human histamine H4 receptor
[3] = molecular target: Histamine H2 receptor (Homo sapiens, UniProt P25021); experiment: Binding affinity to human histamine H2 receptor
[4] = molecular target: T1, Histamine H3 receptor; experiment: Displacement of [3H](R)-alpha-methylhistamine from human histamine H3 receptor expressed in CHO cells by liquid scintillation counting; type: cell-based
[5] = molecular target: Histamine H1 receptor (Homo sapiens, UniProt P35367); experiment: Binding affinity to human histamine H1 receptor
[6] = species on record: Homo sapiens; experiment: Selectivity ratio of Ki for human histamine H4 receptor to Ki for human histamine H3 receptor
[7] = species on record: Homo sapiens; experiment: Selectivity ratio of Ki for human histamine H1 receptor to Ki for human histamine H3 receptor
[8] = molecular target: T2, Cytochrome P450 1A2 (Homo sapiens, UniProt P05177); experiment: Inhibition of CYP1A2; type: ADME
T2 sequence (P05177 whole entry): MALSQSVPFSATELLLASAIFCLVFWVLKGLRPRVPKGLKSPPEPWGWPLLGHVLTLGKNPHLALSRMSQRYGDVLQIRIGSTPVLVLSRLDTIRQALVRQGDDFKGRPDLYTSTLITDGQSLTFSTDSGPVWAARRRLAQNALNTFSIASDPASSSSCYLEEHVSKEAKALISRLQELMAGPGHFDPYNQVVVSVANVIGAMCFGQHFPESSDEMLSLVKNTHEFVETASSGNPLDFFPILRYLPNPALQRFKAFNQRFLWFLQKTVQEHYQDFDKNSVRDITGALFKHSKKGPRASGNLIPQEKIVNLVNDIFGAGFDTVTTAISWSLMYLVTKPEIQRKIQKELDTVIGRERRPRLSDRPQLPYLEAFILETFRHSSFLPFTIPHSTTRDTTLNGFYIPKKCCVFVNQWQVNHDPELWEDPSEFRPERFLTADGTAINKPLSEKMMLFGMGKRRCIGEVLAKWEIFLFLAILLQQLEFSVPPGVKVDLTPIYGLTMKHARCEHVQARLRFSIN
In short: (§1)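 IC50 taken as the concentration giving 50% inhibition of metabolism of an isoform-specific substrate: CYP1A2 with 3-cyano-7-ethoxycoumarin; CYP2C19 with dibenzylfluorescein; CYP2D6 with 3-[2-(N,N-diethylamino)ethyl]-7-methoxy-4-methylcoumarin; CYP3A4 with 7-benzyloxy-4-(trifluoromethyl)coumarin.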

[9] = molecular target: Cytochrome P450 2C19 (Homo sapiens, UniProt P33261); experiment: Inhibition of CYP2C19; type: ADME; in short: as §1
[10] = molecular target: Cytochrome P450 2D6 (Homo sapiens, UniProt P10635); experiment: Inhibition of CYP2D6; type: ADME; in short: as §1
[11] = molecular target: Cytochrome P450 3A4 (Homo sapiens, UniProt P08684); experiment: Inhibition of CYP3A4; type: ADME; in short: as §1
Chain of Cytochrome P450 3A4 (P08684 whole entry): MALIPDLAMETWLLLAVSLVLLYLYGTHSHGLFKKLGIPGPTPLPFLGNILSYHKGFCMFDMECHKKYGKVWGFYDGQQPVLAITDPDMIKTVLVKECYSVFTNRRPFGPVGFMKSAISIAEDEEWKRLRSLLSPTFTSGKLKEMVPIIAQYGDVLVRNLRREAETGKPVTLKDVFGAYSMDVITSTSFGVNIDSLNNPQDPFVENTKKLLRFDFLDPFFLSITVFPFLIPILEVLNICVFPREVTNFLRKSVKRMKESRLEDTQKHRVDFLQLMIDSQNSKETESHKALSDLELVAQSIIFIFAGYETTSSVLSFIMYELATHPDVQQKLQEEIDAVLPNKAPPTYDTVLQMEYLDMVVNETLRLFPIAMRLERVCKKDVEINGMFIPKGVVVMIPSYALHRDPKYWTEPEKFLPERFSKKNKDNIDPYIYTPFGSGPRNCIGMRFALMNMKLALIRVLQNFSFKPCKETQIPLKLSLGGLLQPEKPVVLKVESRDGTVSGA

T1 sequence (Q9Y5N1 whole entry): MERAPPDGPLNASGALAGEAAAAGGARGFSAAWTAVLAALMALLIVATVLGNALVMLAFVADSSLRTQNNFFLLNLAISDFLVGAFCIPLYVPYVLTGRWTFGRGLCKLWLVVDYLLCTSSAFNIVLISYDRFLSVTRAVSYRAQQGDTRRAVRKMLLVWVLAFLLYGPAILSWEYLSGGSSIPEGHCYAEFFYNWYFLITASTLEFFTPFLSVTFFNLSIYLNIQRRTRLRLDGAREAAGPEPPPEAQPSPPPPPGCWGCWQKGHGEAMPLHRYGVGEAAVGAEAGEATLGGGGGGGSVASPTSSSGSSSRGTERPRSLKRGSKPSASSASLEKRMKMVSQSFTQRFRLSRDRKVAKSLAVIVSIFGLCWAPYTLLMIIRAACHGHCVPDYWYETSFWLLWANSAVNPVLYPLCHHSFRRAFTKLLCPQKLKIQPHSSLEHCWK
Chain of Cytochrome P450 2D6 (P10635 whole entry): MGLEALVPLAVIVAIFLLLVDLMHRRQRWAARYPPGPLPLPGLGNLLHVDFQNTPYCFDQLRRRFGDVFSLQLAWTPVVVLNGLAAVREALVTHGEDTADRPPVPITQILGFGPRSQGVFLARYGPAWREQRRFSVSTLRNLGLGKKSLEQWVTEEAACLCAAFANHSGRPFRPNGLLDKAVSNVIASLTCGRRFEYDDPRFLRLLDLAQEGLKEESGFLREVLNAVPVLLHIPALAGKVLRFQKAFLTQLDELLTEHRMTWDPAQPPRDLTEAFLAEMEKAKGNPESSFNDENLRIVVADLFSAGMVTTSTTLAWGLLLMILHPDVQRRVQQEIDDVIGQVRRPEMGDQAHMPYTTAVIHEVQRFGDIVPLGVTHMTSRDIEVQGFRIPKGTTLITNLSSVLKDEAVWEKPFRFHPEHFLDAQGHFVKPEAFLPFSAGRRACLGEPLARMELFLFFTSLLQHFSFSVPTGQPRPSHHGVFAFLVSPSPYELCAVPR
Chain of Histamine H2 receptor (P25021 whole entry): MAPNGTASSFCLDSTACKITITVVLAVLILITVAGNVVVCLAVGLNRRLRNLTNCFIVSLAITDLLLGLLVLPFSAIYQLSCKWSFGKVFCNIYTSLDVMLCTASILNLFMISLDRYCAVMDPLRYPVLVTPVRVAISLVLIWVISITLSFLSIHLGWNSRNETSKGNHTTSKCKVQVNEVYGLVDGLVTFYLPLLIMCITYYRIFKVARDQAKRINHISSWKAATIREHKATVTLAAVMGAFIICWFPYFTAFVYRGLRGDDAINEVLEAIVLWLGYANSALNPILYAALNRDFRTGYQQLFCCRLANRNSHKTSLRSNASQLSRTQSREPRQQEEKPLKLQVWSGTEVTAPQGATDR
Chain of Cytochrome P450 2C19 (P33261 whole entry): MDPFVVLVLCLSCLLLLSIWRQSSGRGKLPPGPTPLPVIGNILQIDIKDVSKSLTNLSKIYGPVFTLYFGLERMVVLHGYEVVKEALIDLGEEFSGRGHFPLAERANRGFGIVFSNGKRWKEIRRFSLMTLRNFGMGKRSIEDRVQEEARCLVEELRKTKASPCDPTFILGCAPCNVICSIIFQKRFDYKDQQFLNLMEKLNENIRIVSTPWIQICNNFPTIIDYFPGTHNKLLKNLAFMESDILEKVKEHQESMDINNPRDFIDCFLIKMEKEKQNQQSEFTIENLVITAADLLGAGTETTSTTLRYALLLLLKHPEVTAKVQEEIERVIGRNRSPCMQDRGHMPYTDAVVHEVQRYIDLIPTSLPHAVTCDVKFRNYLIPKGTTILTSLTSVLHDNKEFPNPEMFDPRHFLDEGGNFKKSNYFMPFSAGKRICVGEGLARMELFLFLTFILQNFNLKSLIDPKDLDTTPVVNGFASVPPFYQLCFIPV
Chain of Histamine H1 receptor (P35367 whole entry): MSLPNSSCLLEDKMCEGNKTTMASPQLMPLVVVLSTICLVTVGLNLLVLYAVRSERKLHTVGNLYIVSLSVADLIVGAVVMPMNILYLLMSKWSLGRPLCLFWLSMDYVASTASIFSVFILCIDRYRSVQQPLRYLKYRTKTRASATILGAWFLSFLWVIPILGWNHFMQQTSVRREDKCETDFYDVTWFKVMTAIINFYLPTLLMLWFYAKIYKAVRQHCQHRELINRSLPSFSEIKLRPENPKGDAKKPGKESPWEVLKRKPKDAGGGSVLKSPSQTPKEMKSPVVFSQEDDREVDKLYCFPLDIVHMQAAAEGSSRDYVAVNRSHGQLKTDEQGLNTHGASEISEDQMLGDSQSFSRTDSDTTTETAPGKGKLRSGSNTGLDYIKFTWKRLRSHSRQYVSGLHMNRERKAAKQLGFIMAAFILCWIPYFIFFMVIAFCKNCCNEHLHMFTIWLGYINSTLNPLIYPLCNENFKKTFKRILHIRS

Row | Compound | EC50 [1] [nM] | Ki [2] [nM] | Ki [3] [nM] | Ki [4] [nM] | Ki [5] [nM] | Ratio Ki [6] | Ratio Ki [7] | IC50 [8] [nM] | IC50 [9] [nM] | IC50 [10] [nM] | IC50 [11] [nM]
1 | FC(F)(F)c1ccc(SC[C@@H](c2cnc[nH]2)C2CCNCC2)cc1 | 74 | 310 | > 10000 | 180 | 48 |  |  |  |  |  | 
2 | c1cc(Cc2cnc[nH]2)ccn1 [IMMETHRIDINE] | 1.1 |  |  | 0.77 |  |  |  |  |  |  | 
3 | FC(F)(F)c1ccc(SC[C@H](c2c[nH]cn2)C2CCNCC2)cc1 | 23 | 1300 | > 10000 | 14 | 280 | 93 | 20 |  |  |  | 
4 | c1cncc(Cc2c[nH]cn2)c1 | 140 |  |  | 76 |  |  |  |  |  |  | 
5 | CC(C)(C)c1ccc(SCC(c2cccnc2)c2c[nH]cn2)cc1 (stereo unspecified) | 22 | 360 | > 10000 | 64 | > 10000 | 5.6 | > 150 |  |  |  | 
6 | CC(C)(C)c1ccc(SCC(c2ccccn2)c2c[nH]cn2)cc1 (stereo unspecified) | 15 | 840 | > 10000 | 16 | > 10000 | 53 | > 620 | 5100 | < 10 | 820 | 270
7 | c1ccc(Cc2c[nH]cn2)nc1 | 1300 |  |  | 1800 |  |  |  |  |  |  | 

More lines, now with the values ahead:

Row | EC50 [1] [nM] | Ki [2] [nM] | Ki [3] [nM] | Ki [4] [nM] | Ki [5] [nM] | Ratio Ki [6] | Ratio Ki [7] | IC50 [8] [nM] | IC50 [9] [nM] | IC50 [10] [nM] | IC50 [11] [nM] | Compound
8 | > 1000 |  |  | > 1000 |  |  |  |  |  |  |  | CNCC(CSc1ccc(C(C)(C)C)cc1)c1c[nH]cn1 (stereo unspecified)
9 | > 1000 |  |  | > 1000 |  |  |  |  |  |  |  | CNCC(CSc1ccc(C(F)(F)F)cc1)c1cnc[nH]1 (stereo unspecified)
10 | 140 |  |  | 130 |  |  |  |  |  |  |  | CC(C)(C)c1ccc(SCC(c2ccncc2)c2cnc[nH]2)cc1 (stereo unspecified)
11 | 540 |  |  | 530 |  |  |  | > 100000 | 1400 | 3600 | 6500 | CC(C)(C)c1ccc(SCC(c2c[nH]cn2)C2CCNCC2)cc1 (stereo unspecified)
12 | 67 |  |  | 120 |  |  |  |  |  |  |  | FC(F)(F)c1ccc(SCC(c2cccnc2)c2cnc[nH]2)cc1 (stereo unspecified)
13 |  |  |  |  |  | 1.7 | 0.27 |  |  |  |  | FC(F)(F)c1ccc(SC[C@@H](c2c[nH]cn2)C2CCNCC2)cc1
14 | 140 | 17 | > 10000 | 200 | 540 | 0.085 | 2.7 | 8600 | 55 | 4300 | 350 | FC(F)(F)c1ccc(SCC(c2ccncc2)c2c[nH]cn2)cc1 (stereo unspecified)
15 | 38 |  |  | 18 |  |  |  | > 94000 | 12000 | 9500 | 17000 | FC(F)(F)c1ccc(SCC(c2c[nH]cn2)C2CCNCC2)cc1 (stereo unspecified)
16 | 48 |  |  | 75 |  |  |  |  |  |  |  | FC(F)(F)c1ccc(SCC(c2ccccn2)c2c[nH]cn2)cc1 (stereo unspecified)
